The source of these data is ChEMBL document CHEMBL1154253, “Synthesis and serotonin transporter activity of sulphur-substituted alpha-alkyl phenethylamines as a new class of anticancer agents” (Eur J Med Chem, 2009).

Each structure is given as a SMILES string. The source made the active and inactive calls. The rule behind the calls is not given here.

In series [1] the test system is HEK293. Kind of series: Cytotoxicity against human HEK293 cells after 48 hrs by neutral red assay. Format: cell-based. The settings on record: HEK293, 48 h, read-out: pEC50 (converted). A digest of the protocol: (§1)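 Neutral Red uptake: 5 × 10⁴ cells/well grown 24–36 h to sub-confluence, then treated 48 h. Cells incubated 3 ± 1 h with NR dye, washed and solubilised in 50% ethanol–1% acetic acid, and absorbance read at 540 nm (690 nm background). Viability given as % of vehicle-treated cells. pEC50 obtained by sigmoidal regression (Hill slope 1) using 4 concentrations in triplicate on two independent days. SERT-line values compared with parental HEK293 by two-way ANOVA with Bonferroni test. Sodium azide 30 mM and Triton-X 2% as positive controls.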

The target in series [2] is Sodium-dependent serotonin transporter (Rattus norvegicus, UniProt P31652). Kind of series: Inhibition of [3H]5-HT reuptake at rat SERT expressed in HEK293 cells after 2 mins by liquid scintillation counting. The class given is cell-based.
Sodium-dependent serotonin transporter (Rattus norvegicus, UniProt P31652), sequence (P31652 whole entry): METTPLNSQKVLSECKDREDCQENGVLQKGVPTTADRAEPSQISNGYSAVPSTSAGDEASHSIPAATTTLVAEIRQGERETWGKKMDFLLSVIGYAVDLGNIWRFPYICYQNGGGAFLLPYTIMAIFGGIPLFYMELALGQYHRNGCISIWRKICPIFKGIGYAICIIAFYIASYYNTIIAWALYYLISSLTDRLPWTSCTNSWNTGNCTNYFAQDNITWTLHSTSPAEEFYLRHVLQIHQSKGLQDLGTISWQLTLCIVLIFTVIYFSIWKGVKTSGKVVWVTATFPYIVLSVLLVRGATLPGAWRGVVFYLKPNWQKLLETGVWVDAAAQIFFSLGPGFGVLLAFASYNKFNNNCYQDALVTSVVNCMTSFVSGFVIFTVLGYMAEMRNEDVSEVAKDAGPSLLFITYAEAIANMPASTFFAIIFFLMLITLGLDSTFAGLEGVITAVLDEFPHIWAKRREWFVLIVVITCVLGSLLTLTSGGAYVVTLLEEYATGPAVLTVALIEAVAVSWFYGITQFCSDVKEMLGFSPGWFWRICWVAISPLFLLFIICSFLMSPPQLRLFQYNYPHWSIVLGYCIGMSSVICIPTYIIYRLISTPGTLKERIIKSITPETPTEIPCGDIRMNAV
A further series concerns SH-SY5Y. Kind of series: Cytotoxicity against human SH-SY5Y cells after 48 hrs by neutral red assay. Format: functional, cell-based.
Series [3] concerns the target Sodium-dependent serotonin transporter (Rattus norvegicus) (UniProt P31652). As to the kind of experiment: Inhibition of [3H]5-HT reuptake at rat SERT expressed in HEK293 cells at 100 uM after 2 mins by liquid scintillation counting. Format: cell-based.
Series [4] deals with T1, Sodium-dependent serotonin transporter (Homo sapiens, UniProt P31645). As to the kind of experiment: Inhibition of [3H]5-HT uptake at SERT.
Target sequence in this assay (P31645 whole entry): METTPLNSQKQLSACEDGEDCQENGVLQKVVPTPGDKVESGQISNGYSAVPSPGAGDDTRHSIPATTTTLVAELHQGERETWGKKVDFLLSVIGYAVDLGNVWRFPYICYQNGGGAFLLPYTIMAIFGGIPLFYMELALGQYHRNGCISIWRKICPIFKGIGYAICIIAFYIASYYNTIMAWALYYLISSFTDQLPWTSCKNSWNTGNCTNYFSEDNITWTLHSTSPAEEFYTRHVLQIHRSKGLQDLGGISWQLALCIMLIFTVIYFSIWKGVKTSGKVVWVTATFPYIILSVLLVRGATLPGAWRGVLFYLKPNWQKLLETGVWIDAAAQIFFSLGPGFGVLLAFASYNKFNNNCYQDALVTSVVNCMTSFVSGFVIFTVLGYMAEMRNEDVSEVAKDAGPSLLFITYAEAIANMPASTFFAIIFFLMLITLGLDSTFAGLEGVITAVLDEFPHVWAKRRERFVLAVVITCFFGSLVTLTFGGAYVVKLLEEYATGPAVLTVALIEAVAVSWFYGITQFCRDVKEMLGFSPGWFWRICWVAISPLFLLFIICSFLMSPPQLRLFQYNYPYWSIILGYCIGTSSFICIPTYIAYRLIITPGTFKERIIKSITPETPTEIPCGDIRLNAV
For series [5], the target named is Sodium-dependent noradrenaline transporter (Homo sapiens, UniProt P23975). As to the kind of experiment: Inhibition of human noradrenaline transporter.
Sodium-dependent noradrenaline transporter, sequence (P23975 whole entry): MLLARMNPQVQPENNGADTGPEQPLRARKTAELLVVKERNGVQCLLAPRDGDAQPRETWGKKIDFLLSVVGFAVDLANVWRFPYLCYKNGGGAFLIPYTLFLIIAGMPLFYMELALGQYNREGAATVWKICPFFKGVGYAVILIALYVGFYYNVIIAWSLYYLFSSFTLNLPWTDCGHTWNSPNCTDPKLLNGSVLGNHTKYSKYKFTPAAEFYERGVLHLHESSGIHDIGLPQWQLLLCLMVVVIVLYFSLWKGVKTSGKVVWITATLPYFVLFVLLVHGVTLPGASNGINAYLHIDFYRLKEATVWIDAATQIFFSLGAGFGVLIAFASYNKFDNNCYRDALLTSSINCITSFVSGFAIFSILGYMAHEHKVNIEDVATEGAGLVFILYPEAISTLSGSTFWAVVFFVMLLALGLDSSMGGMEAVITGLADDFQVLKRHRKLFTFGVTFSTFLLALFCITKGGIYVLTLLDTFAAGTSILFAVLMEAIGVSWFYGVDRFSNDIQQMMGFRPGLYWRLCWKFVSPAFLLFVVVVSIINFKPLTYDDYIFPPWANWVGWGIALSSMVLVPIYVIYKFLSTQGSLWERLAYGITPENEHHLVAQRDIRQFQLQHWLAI
The species entered for series [6] is Rattus norvegicus. As to the kind of experiment: Selectivity ratio of IC50 for NET in rat brain synaptosome to IC50 for SERT in rat brain synaptosome. The class given is tissue-based.
The species entered for series [7] is Rattus norvegicus. As to the kind of experiment: Selectivity ratio of IC50 for DAT in rat brain synaptosome to IC50 for SERT in rat brain synaptosome. Format: tissue-based.
For series [8], the target named is T1, Sodium-dependent serotonin transporter. Kind of series: Inhibition of [3H]5-HT uptake at human SERT expressed in HEK293 cells after 10 mins by scintillation counting. The class given is cell-based.
Target sequence in this assay (P31645 whole entry): as the sequence (P31645 whole entry) above
Series [9] shares this target. Kind of series: Induction of human SERT-dependent cytotoxicity in SERT expressing HEK293 cells at 1 uM after 48 hrs by neutral red assay. Format: cell-based. A digest of the protocol:
as §1
Target sequence in this assay (P31645 whole entry, looked up): as the sequence (P31645 whole entry) above

Series [10] concerns the target Sodium-dependent dopamine transporter (Homo sapiens, UniProt Q01959). As to the kind of experiment: Inhibition of human dopamine transporter.
The test system of series [11] is HEK293. Kind of series: Cytotoxicity against human HEK293 cells at 1 uM after 48 hrs by neutral red assay. The class given is cell-based. The note with it: hek293, 48 h. In outline:
as §1

Sodium-dependent dopamine transporter, sequence (Q01959 whole entry): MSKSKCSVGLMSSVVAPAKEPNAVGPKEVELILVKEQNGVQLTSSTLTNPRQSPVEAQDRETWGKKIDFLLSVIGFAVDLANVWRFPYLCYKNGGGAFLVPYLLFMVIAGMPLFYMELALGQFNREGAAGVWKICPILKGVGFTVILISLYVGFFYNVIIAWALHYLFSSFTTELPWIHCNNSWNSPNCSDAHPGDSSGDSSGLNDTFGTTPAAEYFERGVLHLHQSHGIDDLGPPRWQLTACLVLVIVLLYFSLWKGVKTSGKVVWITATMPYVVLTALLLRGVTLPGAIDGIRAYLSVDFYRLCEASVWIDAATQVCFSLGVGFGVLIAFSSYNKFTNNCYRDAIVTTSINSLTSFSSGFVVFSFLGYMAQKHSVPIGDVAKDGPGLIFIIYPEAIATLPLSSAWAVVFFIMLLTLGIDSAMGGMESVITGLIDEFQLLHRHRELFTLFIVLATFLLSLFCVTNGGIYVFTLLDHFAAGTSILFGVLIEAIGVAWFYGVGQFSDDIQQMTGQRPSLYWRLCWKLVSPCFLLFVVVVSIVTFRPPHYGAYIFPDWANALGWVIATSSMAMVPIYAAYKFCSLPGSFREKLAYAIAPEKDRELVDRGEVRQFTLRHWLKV
Sodium-dependent serotonin transporter (Rattus norvegicus), sequence (P31652 whole entry): as the sequence (P31652 whole entry) above

For `CCNC(C)Cc1ccc(SC)cc1` (stereo unspecified), the EC50 in the series on HEK293 [1] was 16.2 µM; in the series on SH-SY5Y (read-out: pEC50 (converted)), 1860 µM. Besides, the 50% inhibitory concentration (IC50) (as a rule, the concentration needed to halve the response being measured) in series [2] is 0.963 µM.
As to `COc1ccc(CC(C)N)cc1` (stereo unspecified) [PARA-METHOXYAMPHETAMINE], the EC50 in the series on HEK293 [1] is 457 µM; in the series on SH-SY5Y (read-out: pEC50 (converted)), over 10000 µM. The compound further displayed a 50% inhibitory concentration (IC50) in [2] of 0.173 µM.
The matching figures for `CSc1ccc(CC(C)N(C)O)cc1` (stereo unspecified): 24 µM, 229 µM and 1.87 µM.
Turning to `CCSc1ccc(CC(C)N(C)O)cc1` (stereo unspecified), the EC50 in the series with HEK293 [1] is 12.3 µM; in the series on SH-SY5Y (read-out: pEC50 (converted)), 43.7 µM. In series [2], this compound registered an IC50 of 1.57 µM.
As for `CC(N)Cc1ccc(SC(C)(C)C)cc1` (stereo unspecified), the EC50 was 7.24 µM in the series with HEK293 [1], 1 µM in the series on SH-SY5Y (read-out: EC50) and 20.4 µM with SH-SY5Y (read-out: pEC50 (converted)). The inhibition – broadly, the percentage by which the read-out fell short of the control – in series [3] came to 100%.
As for `CSc1ccc(CC(C)NCCO)cc1` (stereo unspecified), the EC50 in the series with HEK293 [1] is 10 µM; in the series on SH-SY5Y (read-out: pEC50 (converted)), 2290 µM. The compound also came in with an IC50 in series [2] of 0.868 µM.
For `CSc1ccc(CC(C)N)cc1` (stereo unspecified) [4-METHYLTHIOAMPHETAMINE], the half-inhibitory concentration (IC50) in [4] was determined as 0.074 µM; in [5], 2.38 µM; in series [10], 3.07 µM; in series [2], 0.207 µM. The EC50 in the series with HEK293 [1] is 18.6 µM; with SH-SY5Y (read-out: EC50), 1 µM; in the series with SH-SY5Y (read-out: pEC50 (converted)), 608 µM. In addition, the Ratio IC50 is 2370 in the series filed under Rattus norvegicus [6] and 3070 in the series listed under Rattus norvegicus [7]. Also, affinity in series [8] was put at a Ki of 0.45 µM. Besides, the result in series [9] was Active. Moreover, in the series with HEK293 [11], the Activity entry was “Toxic”.
Take `CSc1ccc(CC(C)NO)cc1` (stereo unspecified): the results for the EC50 in the series on HEK293 [1] and in the series on SH-SY5Y (read-out: pEC50 (converted)) were 38 µM and 575 µM, respectively. The compound also came in with an IC50 in [2] of 0.436 µM.
In the case of `CC(N)Cc1ccc(SCCN(C)C)cc1` (stereo unspecified), the EC50 in the series with HEK293 [1] is 8.71 µM; with SH-SY5Y (read-out: EC50), 1 µM; in the series with SH-SY5Y (read-out: pEC50 (converted)), 240 µM. In series [2], this compound had an IC50 of 43.3 µM.
As to `CCNC(CC)Cc1ccc(SC)cc1` (stereo unspecified), the results for the EC50 in the series with HEK293 [1] and in the series with SH-SY5Y (read-out: pEC50 (converted)) were 10 µM and 151 µM, respectively. Moreover, the half-inhibitory concentration (IC50) in [2] is 0.823 µM.
The matching figures for `CSc1ccc(CC(C)NC(C)C)cc1` (stereo unspecified): 30.9 µM, 1950 µM and 1.85 µM.
The matching figures for `CCC(Cc1ccc(SC)cc1)NC1CC1` (stereo unspecified): 10.7 µM, over 10000 µM and 0.872 µM.
For `CCNC(CC)Cc1ccc(SCC)cc1` (stereo unspecified) the same measures were 251 µM, 245 µM and 1.8 µM.
`CCSc1ccc(CC(N)CC)cc1` (stereo unspecified): the values for the EC50 with HEK293 [1] and in the series on SH-SY5Y (read-out: pEC50 (converted)) were 5.13 µM and 53.7 µM, respectively. The same compound showed an IC50 in series [2] of 1.29 µM.
As for `CC(N)Cc1ccc2c(c1)OCO2` (stereo unspecified) [TENAMFETAMINE], the figures for the EC50 in the series on HEK293 [1] and in the series with SH-SY5Y (read-out: pEC50 (converted)) were 324 µM and over 10000 µM, respectively. Further, the half-maximal inhibitory concentration (IC50) came out at 0.266 µM in series [5], 0.89 µM in [10] and 0.996 µM in [2].
For `COCCNC(C)Cc1ccc(SC)cc1` (stereo unspecified), the EC50 in the series with HEK293 [1] is 22.9 µM; in the series on SH-SY5Y (read-out: pEC50 (converted)), 1350 µM. The compound also had a 50% inhibitory concentration (IC50) in series [2] of 3.58 µM.
Take `CONC(C)Cc1ccc(SC)cc1` (stereo unspecified): the EC50 in the series with HEK293 [1] is 11 µM; with SH-SY5Y (read-out: pEC50 (converted)), 2450 µM. In series [2], this compound showed an IC50 of 0.664 µM.
For `CCNC(C)Cc1ccc(SCC)cc1` (stereo unspecified) the same measures were 6.31 µM, 302 µM and 0.478 µM.
For `CCCNC(CC)Cc1ccc(SC)cc1` (stereo unspecified) the same measures were 303 µM, 3020 µM and 0.621 µM.
For `C=CCNC(C)Cc1ccc(SC)cc1` (stereo unspecified) the same measures were 15.5 µM, 123 µM and 0.524 µM.
Regarding `CSc1ccc(CC(C)NC2CC2)cc1` (stereo unspecified), the values for the EC50 in the series with HEK293 [1] and in the series with SH-SY5Y (read-out: pEC50 (converted)) were 18.6 µM and 372 µM, respectively. In addition, in series [2], the IC50 was found to be 0.702 µM.
